# Data: ChEMBL document CHEMBL3272012, “5-(Tetradecyloxy)-2-furancarboxylic acid and related hypolipidemic fatty acid-like alkyloxyarylcarboxylic acids” (J Med Chem, 1977)
# Tests used:
# Rattus norvegicus [1] = assay: Hypolipidemic activity in Wistar rat assessed as reduction in plasma triglyceride level at 571 umol/kg/day administered through diet for 10 days; assay type: functional; conditions: 240 h
# Rattus norvegicus [2] = assay: Hypolipidemic activity in Wistar rat assessed as reduction in plasma cholesterol level at 571 umol/kg/day administered through diet for 10 days; assay type: functional; conditions: 240 h
# Procedure, shortened: (§1)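 Young male Wistar rats (initial weight 170-190 g), groups of six, fed compound mixed into Purina Lab Chow ad libitum for 4 or 10 days; daily dose calculated from food consumption and body weight. Bled by cardiac puncture; plasma cholesterol and triglycerides by automated procedures; percent reduction versus simultaneous untreated controls, Student's t test.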
# Rattus norvegicus [3] = assay: Increase in cholesterol level in Wistar rat liver at 571 umol/kg/day administered through diet for 10 days; assay type: ADME, organism-based; conditions: in vivo, po, 240 h
# Rattus norvegicus [4] = assay: Increase in liver weight in Wistar rat at 571 umol/kg/day administered through diet for 10 days; assay type: ADME, organism-based; conditions: in vivo, po, 240 h
# Rattus norvegicus [5] = assay: Hypolipidemic activity in Wistar rat assessed as reduction in plasma triglyceride level at 406 umol/kg/day administered through diet for 4 days; assay type: functional; conditions: 96 h
# Rattus norvegicus [6] = assay: Hypolipidemic activity in Wistar rat assessed as reduction in plasma cholesterol level at 406 umol/kg/day administered through diet for 4 days; assay type: functional; conditions: 96 h
# Procedure, shortened: (§2)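 Young male Wistar rats, 170-190 g at start, in groups of six, given compound mixed into Purina Lab Chow ad libitum for 4 or 10 days as stated. Daily dose was calculated from food consumption and body weight. Plasma was taken by cardiac puncture at the end and cholesterol measured by automated procedure. Results are % reduction versus a concurrent untreated control group, with Student's t test.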
# Rattus norvegicus [7] = assay: Increase in liver weight in Wistar rat at 406 umol/kg/day administered through diet for 4 days; assay type: ADME, organism-based; conditions: in vivo, po, 96 h
# Rattus norvegicus [8] = assay: Increase in cholesterol level in Wistar rat liver at 406 umol/kg/day administered through diet for 4 days; assay type: ADME, organism-based; conditions: in vivo, po, 96 h
# Rattus norvegicus [9] = assay: Hypolipidemic activity in Wistar rat assessed as reduction in plasma triglyceride level at 591 umol/kg/day administered through diet for 4 days; assay type: functional; conditions: 96 h
# Rattus norvegicus [10] = assay: Hypolipidemic activity in Wistar rat assessed as reduction in plasma cholesterol level at 591 umol/kg/day administered through diet for 4 days; assay type: functional; conditions: 96 h; procedure, shortened: as §1
# Rattus norvegicus [11] = assay: Increase in cholesterol level in Wistar rat liver at 591 umol/kg/day administered through diet for 4 days; assay type: ADME, organism-based; conditions: in vivo, po, 96 h
# Rattus norvegicus [12] = assay: Increase in liver weight in Wistar rat at 591 umol/kg/day administered through diet for 4 days; assay type: ADME, organism-based; conditions: in vivo, po, 96 h
# Rattus norvegicus [13] = assay: Hypolipidemic activity in Wistar rat assessed as reduction in plasma triglyceride level at 179 umol/kg/day administered through diet for 10 days; assay type: functional; conditions: 240 h; procedure, shortened: as §1
# Rattus norvegicus [14] = assay: Hypolipidemic activity in Wistar rat assessed as reduction in plasma triglyceride level at 1498 umol/kg/day administered through diet for 10 days; assay type: functional; conditions: 240 h
# Procedure, shortened: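 Young male Wistar rats, 170-190 g initial weight, six per group, fed drug mixed thoroughly into Purina Lab Chow ad libitum for the stated days; daily dose calculated from food consumption and body weight. Bled by cardiac puncture at end; plasma cholesterol and triglycerides by automated procedures, expressed as percent reduction versus simultaneous untreated controls; Student's t test.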
# Rattus norvegicus [15] = assay: Hypolipidemic activity in Wistar rat assessed as reduction in plasma triglyceride level at 558 umol/kg/day administered through diet for 10 days; assay type: functional; conditions: 240 h; procedure, shortened: as §1
# Rattus norvegicus [16] = assay: Hypolipidemic activity in Wistar rat assessed as reduction in plasma cholesterol level at 179 umol/kg/day administered through diet for 10 days; assay type: functional; conditions: 240 h; procedure, shortened: as §2
# Rattus norvegicus [17] = assay: Hypolipidemic activity in Wistar rat assessed as reduction in plasma cholesterol level at 1498 umol/kg/day administered through diet for 10 days; assay type: functional; conditions: 240 h; procedure, shortened: as §2
# Rattus norvegicus [18] = assay: Hypolipidemic activity in Wistar rat assessed as reduction in plasma cholesterol level at 558 umol/kg/day administered through diet for 10 days; assay type: functional; conditions: 240 h; procedure, shortened: as §1
# Rattus norvegicus [19] = assay: Increase in cholesterol level in Wistar rat liver at 1498 umol/kg/day administered through diet for 10 days; assay type: ADME, organism-based; conditions: in vivo, po, 240 h
# Rattus norvegicus [20] = assay: Increase in cholesterol level in Wistar rat liver at 558 umol/kg/day administered through diet for 10 days; assay type: ADME, organism-based; conditions: in vivo, po, 240 h
# Procedure, shortened: (§3)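 Male Wistar rats (170-190 g), six per group, given compound by admixture to lab chow ad libitum for 4 or 10 days, dose derived from food intake. Liver cholesterol determined by automated procedure, expressed as mg/g wet tissue, compared with an untreated control group by Student's t test.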
# Rattus norvegicus [21] = assay: Increase in cholesterol level in Wistar rat liver at 179 umol/kg/day administered through diet for 10 days; assay type: ADME, organism-based; conditions: in vivo, po, 240 h; procedure, shortened: as §3
# Rattus norvegicus [22] = assay: Increase in liver weight in Wistar rat at 1498 umol/kg/day administered through diet for 10 days; assay type: ADME, organism-based; conditions: in vivo, po, 240 h
# Rattus norvegicus [23] = assay: Increase in liver weight in Wistar rat at 558 umol/kg/day administered through diet for 10 days; assay type: ADME, organism-based; conditions: in vivo, po, 240 h
# Procedure, shortened: (§4)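 Male Wistar rats (170-190 g initial), groups of six, dosed via diet ad libitum for 4 or 10 days, daily dose from food consumption. Liver wet weight measured, expressed as g/100 g final body weight, compared with untreated controls run simultaneously.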
# Rattus norvegicus [24] = assay: Hypolipidemic activity in Wistar rat assessed as reduction in plasma triglyceride level at 477 umol/kg/day administered through diet for 4 days; assay type: functional; conditions: 96 h
# Rattus norvegicus [25] = assay: Hypolipidemic activity in Wistar rat assessed as reduction in plasma cholesterol level at 477 umol/kg/day administered through diet for 4 days; assay type: functional; conditions: 96 h
# Procedure, shortened: (§5)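 Young male Wistar rats, 170-190 g initial weight, groups of six, given compound mixed thoroughly into Purina Lab Chow ad libitum for 4 or 10 days as stated. Daily dose calculated from food consumption and body weight. Bled by cardiac puncture at end of treatment; plasma cholesterol measured by automated procedure. Expressed as percent reduction versus simultaneous untreated control group; Student's t test.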
# Rattus norvegicus [26] = assay: Increase in liver weight in Wistar rat at 477 umol/kg/day administered through diet for 4 days; assay type: ADME, organism-based; conditions: in vivo, po, 96 h
# Rattus norvegicus [27] = assay: Increase in cholesterol level in Wistar rat liver at 477 umol/kg/day administered through diet for 4 days; assay type: ADME, organism-based; conditions: in vivo, po, 96 h
# Rattus norvegicus [28] = assay: Hypolipidemic activity in Wistar rat assessed as reduction in plasma triglyceride level at 499 umol/kg/day administered through diet for 4 days; assay type: functional; conditions: 96 h; procedure, shortened: as §1
# Rattus norvegicus [29] = assay: Hypolipidemic activity in Wistar rat assessed as reduction in plasma cholesterol level at 499 umol/kg/day administered through diet for 4 days; assay type: functional; conditions: 96 h; procedure, shortened: as §5
# Rattus norvegicus [30] = assay: Increase in liver weight in Wistar rat at 499 umol/kg/day administered through diet for 4 days; assay type: ADME, organism-based; conditions: in vivo, po, 96 h; procedure, shortened: as §4
# Rattus norvegicus [31] = assay: Increase in cholesterol level in Wistar rat liver at 499 umol/kg/day administered through diet for 4 days; assay type: ADME, organism-based; conditions: in vivo, po, 96 h
# Rattus norvegicus [32] = assay: Hypolipidemic activity in Wistar rat assessed as reduction in plasma triglyceride level at 401 umol/kg/day administered through diet for 4 days; assay type: functional; conditions: 96 h; procedure, shortened: as §1
# Rattus norvegicus [33] = assay: Hypolipidemic activity in Wistar rat assessed as reduction in plasma cholesterol level at 401 umol/kg/day administered through diet for 4 days; assay type: functional; conditions: 96 h; procedure, shortened: as §2
# Rattus norvegicus [34] = assay: Increase in liver weight in Wistar rat at 401 umol/kg/day administered through diet for 4 days; assay type: ADME, organism-based; conditions: in vivo, po, 96 h; procedure, shortened: as §4
# Rattus norvegicus [35] = assay: Increase in cholesterol level in Wistar rat liver at 401 umol/kg/day administered through diet for 4 days; assay type: ADME, organism-based; conditions: in vivo, po, 96 h
# Rattus norvegicus [36] = assay: Hypolipidemic activity in Wistar rat assessed as reduction in plasma triglyceride level at 385 umol/kg/day administered through diet for 4 days; assay type: functional; conditions: 96 h
# Procedure, shortened: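 Young male Wistar rats (170-190 g initial weight), groups of six, fed test compound mixed into Purina Lab Chow ad libitum; daily dose calculated from food consumption and body weight. Bled by cardiac puncture at end of treatment; plasma triglycerides measured by automated procedure. Results given as percent reduction versus a simultaneous untreated control group, with significance by Student's t test.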
# Rattus norvegicus [37] = assay: Hypolipidemic activity in Wistar rat assessed as reduction in plasma cholesterol level at 385 umol/kg/day administered through diet for 4 days; assay type: functional; conditions: 96 h; procedure, shortened: as §2
# Rattus norvegicus [38] = assay: Increase in cholesterol level in Wistar rat liver at 385 umol/kg/day administered through diet for 4 days; assay type: ADME, organism-based; conditions: in vivo, po, 96 h
# Rattus norvegicus [39] = assay: Increase in liver weight in Wistar rat at 385 umol/kg/day administered through diet for 4 days; assay type: ADME, organism-based; conditions: in vivo, po, 96 h
# Rattus norvegicus [40] = assay: Hypolipidemic activity in Wistar rat assessed as reduction in plasma triglyceride level at 446 umol/kg/day administered through diet for 4 days; assay type: functional; conditions: 96 h
# Rattus norvegicus [41] = assay: Hypolipidemic activity in Wistar rat assessed as reduction in plasma cholesterol level at 446 umol/kg/day administered through diet for 4 days; assay type: functional; conditions: 96 h; procedure, shortened: as §5
# Rattus norvegicus [42] = assay: Increase in cholesterol level in Wistar rat liver at 446 umol/kg/day administered through diet for 4 days; assay type: ADME, organism-based; conditions: in vivo, po, 96 h
# Rattus norvegicus [43] = assay: Increase in liver weight in Wistar rat at 446 umol/kg/day administered through diet for 4 days; assay type: ADME, organism-based; conditions: in vivo, po, 96 h
smiles,measurement,setting,value
CCCCCCCCCCCCCc1ccc(C(=O)O)cc1,inhibition in vivo at 571 µmol/kg,Rattus norvegicus [1],77%
same,inhibition in vivo at 571 µmol/kg,Rattus norvegicus [2],54%
same,Activity,Rattus norvegicus [3],61%
same,Activity,Rattus norvegicus [4],25%
CCCCCCCCCCCCCCOc1ccc(COC(C)=O)cc1,inhibition in vivo at 406 µmol/kg,Rattus norvegicus [5],62%
same,inhibition in vivo at 406 µmol/kg,Rattus norvegicus [6],22%
same,Activity,Rattus norvegicus [7],17%
same,Activity,Rattus norvegicus [8],11%
CCCCCCCCOc1ccc(C(=O)O)cc1,inhibition in vivo at 591 µmol/kg,Rattus norvegicus [9],35%
same,inhibition in vivo at 591 µmol/kg,Rattus norvegicus [10],8%
same,Activity,Rattus norvegicus [11],12%
same,Activity,Rattus norvegicus [12],0%
CCCCCCCCCCCCc1ccc(C(=O)O)cc1,inhibition in vivo at 179 µmol/kg,Rattus norvegicus [13],62%
same,inhibition in vivo at 1498 µmol/kg,Rattus norvegicus [14],74%
same,inhibition in vivo at 558 µmol/kg,Rattus norvegicus [15],78%
same,inhibition in vivo at 179 µmol/kg,Rattus norvegicus [16],34%
same,inhibition in vivo at 1498 µmol/kg,Rattus norvegicus [17],55%
same,inhibition in vivo at 558 µmol/kg,Rattus norvegicus [18],48%
same,Activity,Rattus norvegicus [19],323%
same,Activity,Rattus norvegicus [20],215%
same,Activity,Rattus norvegicus [21],79%
same,Activity,Rattus norvegicus [22],38%
same,Activity,Rattus norvegicus [23],29%
CCCCCCCCCCCCCCOc1ccc(CO)cc1,inhibition in vivo at 477 µmol/kg,Rattus norvegicus [24],41%
same,inhibition in vivo at 477 µmol/kg,Rattus norvegicus [25],35%
same,Activity,Rattus norvegicus [26],17%
same,Activity,Rattus norvegicus [27],33%
CCCCCCCCCCCCCCOc1ccc(C=O)cc1,inhibition in vivo at 499 µmol/kg,Rattus norvegicus [28],68%
same,inhibition in vivo at 499 µmol/kg,Rattus norvegicus [29],25%
same,Activity,Rattus norvegicus [30],18%
same,Activity,Rattus norvegicus [31],12%
CCCCCCCCCCCCCCOc1ccc(CCC(=O)OC)cc1,inhibition in vivo at 401 µmol/kg,Rattus norvegicus [32],73%
same,inhibition in vivo at 401 µmol/kg,Rattus norvegicus [33],41%
same,Activity,Rattus norvegicus [34],17%
same,Activity,Rattus norvegicus [35],15%
CCCCCCCCCCCCCCOc1ccc(COC(=O)OCC)cc1,inhibition in vivo at 385 µmol/kg,Rattus norvegicus [36],70%
same,inhibition in vivo at 385 µmol/kg,Rattus norvegicus [37],38%
same,Activity,Rattus norvegicus [38],12%
same,Activity,Rattus norvegicus [39],11%
CCCCCCCCCCCCCCOc1ccc(OCC(=O)OC)cc1,inhibition in vivo at 446 µmol/kg,Rattus norvegicus [40],0%
same,inhibition in vivo at 446 µmol/kg,Rattus norvegicus [41],10%
same,Activity,Rattus norvegicus [42],0%
same,Activity,Rattus norvegicus [43],4%
